In ChEMBL document CHEMBL4425095, “Novel Cephalosporins Selectively Active on Nonreplicating Mycobacterium tuberculosis” (J Med Chem, 2016):

Test system: Mycobacterium tuberculosis
Assay: Antibacterial activity against replicating Mycobacterium bovis BCG measured at OD580 = 0.01
Assay type: functional
Conditions: variant bovis BCG
How it was run: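 Replicating organisms in the paper's earlier-described bacteriologic medium; 200 μL of cells at OD580 0.01 exposed to DMSO vehicle or drug in 96-well plates; growth read by optical density.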

Row | SMILES | MIC90 [µg/mL]
1 | CCCOC(=O)C1=C(C)CS[C@@H]2[C@H](NC(=O)COc3ccccc3)C(=O)N12 | > 100
2 | CC1=C(c2nc(C)no2)N2C(=O)[C@@H](NC(=O)COc3ccccc3)[C@H]2SC1 | > 100
